Key:
[1] = Protein binding in dog serum; assay type: ADME, cell-free, Canis lupus familiaris
Blood = test: Reduction of LPS-induced TNFalpha in human whole blood; assay type: functional, tissue-based
How it was run: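 LPS-induced TNF-α production in human whole blood; suppression of TNF-α measured.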

[2] = Half life in Sprague-Dawley rat at 5.0 mg/kg, iv; assay type: ADME, organism-based; design: dose 5 mg/kg, route intravenous; settings: in vivo
How it was run: (§1)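 Discrete or cassette (n-in-1) dosing, given intravenously and orally. Sprague–Dawley rats received 5.0 mg/kg iv and 8.0 mg/kg po; beagle dogs received 2.0 mg/kg iv and 8.0 mg/kg po. Three animals per dosing group; averaged values reported. AUC is reported in nM h.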

[3] = Protein binding in rat serum; assay type: ADME, cell-free
[4] = Half life in Beagle dog at 2.0 mg/kg, iv; assay type: ADME, organism-based, Canis lupus familiaris; design: dose 2 mg/kg, route intravenous; settings: in vivo; how it was run: as §1
Mus musculus = test: Reduction of LPS-induced TNFalpha level in orally dosed mouse after 1 hr; assay type: functional; settings: po
How it was run: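 Mouse LPS endotoxemia model. LPS and test compound in vehicle were given together by oral gavage at t = 0 h, across several doses. Mice were euthanized 1 h post dose, blood was taken by cardiac puncture, and plasma TNF-α was measured. ED50 was calculated from the dose response.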

[5] = Protein binding in human serum; assay type: ADME, cell-free
[6] = target: T1, A disintegrin and metalloproteinase with thrombospondin motifs 5 (Homo sapiens, UniProt Q9UNA0); test: Inhibition of ADAMTS5
T1 sequence (Q9UNA0 whole entry): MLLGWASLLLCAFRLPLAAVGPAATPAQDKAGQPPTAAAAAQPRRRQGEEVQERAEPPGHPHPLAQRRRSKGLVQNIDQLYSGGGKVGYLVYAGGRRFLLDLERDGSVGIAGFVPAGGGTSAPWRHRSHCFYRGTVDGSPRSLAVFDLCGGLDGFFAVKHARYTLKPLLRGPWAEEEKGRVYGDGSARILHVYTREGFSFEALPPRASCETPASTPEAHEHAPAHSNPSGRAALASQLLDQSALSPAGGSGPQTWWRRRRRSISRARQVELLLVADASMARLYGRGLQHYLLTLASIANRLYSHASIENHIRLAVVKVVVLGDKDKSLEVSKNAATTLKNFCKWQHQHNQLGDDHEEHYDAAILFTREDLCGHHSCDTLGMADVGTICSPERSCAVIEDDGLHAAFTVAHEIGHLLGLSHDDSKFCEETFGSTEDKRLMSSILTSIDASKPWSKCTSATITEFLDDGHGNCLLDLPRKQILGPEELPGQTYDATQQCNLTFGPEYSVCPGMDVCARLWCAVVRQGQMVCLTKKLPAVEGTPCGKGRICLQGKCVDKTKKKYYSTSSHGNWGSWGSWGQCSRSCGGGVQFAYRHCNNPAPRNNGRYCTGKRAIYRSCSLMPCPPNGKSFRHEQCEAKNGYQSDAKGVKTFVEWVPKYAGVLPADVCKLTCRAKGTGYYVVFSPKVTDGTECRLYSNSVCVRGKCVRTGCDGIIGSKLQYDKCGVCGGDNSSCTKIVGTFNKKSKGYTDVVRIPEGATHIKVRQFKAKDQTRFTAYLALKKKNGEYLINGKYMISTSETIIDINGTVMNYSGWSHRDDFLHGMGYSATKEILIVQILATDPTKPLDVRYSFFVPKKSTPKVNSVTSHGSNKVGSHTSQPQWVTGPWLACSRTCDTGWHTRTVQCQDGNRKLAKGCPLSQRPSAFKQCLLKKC

[7] = Volume of distribution at steady state in Beagle dog at 2.0 mg/kg, iv; assay type: ADME, organism-based, Canis lupus familiaris; design: dose 2 mg/kg, route intravenous; settings: in vivo, read-out: Vdss; how it was run: as §1
[8] = Half life in Beagle dog at 8.0 mg/kg, po; settings: in vivo
[9] = Tmax in Beagle dog at 8.0 mg/kg, po; settings: in vivo
[10] = AUC in Beagle dog at 2.0 mg/kg, iv; assay type: ADME, organism-based, Canis lupus familiaris; design: dose 2 mg/kg, route intravenous; settings: plasma; how it was run: as §1
[11] = AUC in Sprague-Dawley rat at 8.0 mg/kg, po; assay type: ADME, organism-based; design: dose 8 mg/kg, route oral; settings: plasma; how it was run: as §1
[12] = Oral bioavailability in Sprague-Dawley rat at 8.0 mg/kg; assay type: ADME, organism-based; settings: in vivo; how it was run: as §1
[13] = AUC in Sprague-Dawley rat at 5.0 mg/kg, iv; assay type: ADME, organism-based; design: dose 5 mg/kg, route intravenous; settings: plasma; how it was run: as §1
[14] = Volume of distribution at steady state in Sprague-Dawley rat at 5.0 mg/kg, iv; assay type: ADME, organism-based; design: dose 5 mg/kg, route intravenous; settings: in vivo, read-out: Vdss; how it was run: as §1
[15] = Tmax in Sprague-Dawley rat at 8.0 mg/kg, po; assay type: ADME, organism-based; design: dose 8 mg/kg, route oral; settings: in vivo; how it was run: as §1
Stromelysin-2 = Stromelysin-2 (Homo sapiens, UniProt P09238); test: Inhibition of MMP10
How it was run: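 MMP Ki values come from a single determination.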

[16] = Clearance in Sprague-Dawley rat at 5.0 mg/kg, iv; assay type: ADME, organism-based; design: dose 5 mg/kg, route intravenous; settings: in vivo; how it was run: as §1
[17] = Clearance in Beagle dog at 2.0 mg/kg, iv; assay type: ADME, organism-based, Canis lupus familiaris; design: dose 2 mg/kg, route intravenous; settings: in vivo; how it was run: as §1
[18] = AUC in Beagle dog at 8.0 mg/kg, po; settings: plasma
[19] = Half life in Sprague-Dawley rat at 8.0 mg/kg, po; assay type: ADME, organism-based; design: dose 8 mg/kg, route oral; settings: in vivo; how it was run: as §1
[20] = Apparent permeability across human Caco-2 cells; assay type: ADME, cell-based
How it was run: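 Apparent permeability measured across Caco-2 cell monolayers in the apical-to-basolateral (A→B) direction.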

[21] = Oral bioavailability in Beagle dog at 8.0 mg/kg, po; settings: in vivo

Stromelysin-2, sequence (P09238 whole entry): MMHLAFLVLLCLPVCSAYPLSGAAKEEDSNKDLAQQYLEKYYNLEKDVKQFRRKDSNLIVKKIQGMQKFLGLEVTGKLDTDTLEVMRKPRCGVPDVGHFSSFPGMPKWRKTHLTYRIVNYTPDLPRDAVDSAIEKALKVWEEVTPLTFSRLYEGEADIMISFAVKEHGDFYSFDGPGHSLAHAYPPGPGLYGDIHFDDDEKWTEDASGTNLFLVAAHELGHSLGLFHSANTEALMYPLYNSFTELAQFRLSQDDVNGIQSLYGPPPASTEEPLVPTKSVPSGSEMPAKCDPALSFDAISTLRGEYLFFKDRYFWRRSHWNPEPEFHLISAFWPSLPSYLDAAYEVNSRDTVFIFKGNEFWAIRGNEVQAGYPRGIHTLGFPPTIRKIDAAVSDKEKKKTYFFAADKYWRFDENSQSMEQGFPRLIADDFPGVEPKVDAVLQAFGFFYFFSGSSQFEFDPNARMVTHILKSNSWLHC

O=C(N[C@@H]1CCOC[C@@H]1C(=O)NO)c1ccc(Cn2c(C(F)(F)F)nc3ccccc32)cc1
fraction unbound [1]: 0.2 | IC50 (Blood): 232 nM | half-life [2]: 210 min | fraction unbound [3]: 0.2 | half-life [4]: 252 min | ED50 (Mus musculus): 1.9 mg/kg | fraction unbound [5]: 0.21 | Ki [6]: 1000 nM | Vd [7]: 1 L/kg | half-life [8]: 288 min | Tmax [9]: 30 min | AUC [10]: 9.97 µM·h | AUC [11]: 5.84 µM·h | bioavailability [12]: 53% | AUC [13]: 6.85 µM·h | Vd [14]: 1.5 L/kg | Tmax [15]: 18 min | IC50 (Stromelysin-2): > 10 µM | clearance [16]: 26.7 mL/min/kg | clearance [17]: 10 mL/min/kg | AUC [18]: 39.5 µM·h | half-life [19]: 144 min | Papp [20]: 0.7 ×10⁻⁶ cm/s | bioavailability [21]: 99%
